For assay [1], the system named is Rattus norvegicus. Put plainly: In vivo changes in different brain area levels of 5-HTP in reserpinized rat corpus striatum. In kind it is functional. The essentials: (§1)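 Male Sprague-Dawley rats (200-300 g) pretreated with reserpine 5 mg/kg sc 18 h before. Injection volume 5 mL/kg at neutral pH. Brain-region 5-HTP measured by HPLC with electrochemical detection. Dose-response curves used four to six doses, n = 4.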

Assay [2] has as its system Rattus norvegicus. In words: In vivo for biochemical effect against brain area levels of 5-HTP in reserpinized rat hemispheres (mainly cortex). In kind it is functional. In a few lines:
(§2)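 Male Sprague-Dawley rats (200-300 g) pretreated with reserpine 5 mg/kg sc 18 h before. Injection volume 5 mL/kg, test solutions at neutral pH. DOPA and 5-HTP in limbic system, striatum and hemispheres measured by HPLC with electrochemical detection. Dose-response curves from four to six dose levels (n = 4) per brain area.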

The target in another assay is D(3) dopamine receptor (Rattus norvegicus, UniProt P19020). In words: In vitro binding affinity against cloned mammalian Dopamine receptor D3 expressed in CHO cells by, using [3H]-spiperone as radioligand. The settings on record: read-out: Ki. In kind it is cell-based.
D(3) dopamine receptor, sequence (P19020 whole entry): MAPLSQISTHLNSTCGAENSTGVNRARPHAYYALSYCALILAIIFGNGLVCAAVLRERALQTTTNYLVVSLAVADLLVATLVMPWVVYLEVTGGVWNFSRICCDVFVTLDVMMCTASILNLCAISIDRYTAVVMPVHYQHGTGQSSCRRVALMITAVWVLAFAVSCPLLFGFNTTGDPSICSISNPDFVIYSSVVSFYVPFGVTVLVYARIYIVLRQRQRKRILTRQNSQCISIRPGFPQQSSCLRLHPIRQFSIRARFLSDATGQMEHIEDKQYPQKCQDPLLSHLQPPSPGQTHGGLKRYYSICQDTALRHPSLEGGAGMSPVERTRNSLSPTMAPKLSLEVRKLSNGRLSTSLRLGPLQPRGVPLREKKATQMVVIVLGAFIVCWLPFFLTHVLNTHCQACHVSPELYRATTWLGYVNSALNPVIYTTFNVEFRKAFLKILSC
In assay [3] the target is 5-hydroxytryptamine receptor 1D (Homo sapiens, UniProt P28221). Put plainly: In vitro binding affinity against cloned mammalian 5-hydroxytryptamine 1D receptor alpha expressed in CHO cells, by using [3H]5-HT as radioligand. In kind it is cell-based. The essentials: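 Competition binding on CHO-cell membranes (20-60 μg protein) in 50 mM Tris, 5 mM MgCl2, 0.1% ascorbic acid, pH 7.4. Nonspecific binding defined with excess serotonin. 11 drug concentrations, each in duplicate. Incubated 1 h at room temperature, protected from light, then filtered and scintillation counted. IC50 taken from a one-site fit; Ki by Cheng-Prusoff.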
5-hydroxytryptamine receptor 1D, sequence (P28221 whole entry): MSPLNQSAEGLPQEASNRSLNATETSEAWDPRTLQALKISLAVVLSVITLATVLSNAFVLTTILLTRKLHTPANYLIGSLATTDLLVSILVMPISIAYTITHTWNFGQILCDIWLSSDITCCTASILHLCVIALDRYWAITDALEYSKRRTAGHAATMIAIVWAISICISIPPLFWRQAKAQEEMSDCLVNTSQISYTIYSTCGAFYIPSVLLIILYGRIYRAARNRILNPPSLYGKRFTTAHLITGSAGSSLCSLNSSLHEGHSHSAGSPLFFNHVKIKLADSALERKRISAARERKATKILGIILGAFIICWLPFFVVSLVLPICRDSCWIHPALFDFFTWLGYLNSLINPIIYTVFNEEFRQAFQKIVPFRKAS

For assay [4], the system named is Rattus norvegicus. Put plainly: The compound was tested in vivo for biochemical effect against the changes in different brain area levels of DOPA in reserpinized rat hemispheres (mainly cortex)at doest 12.5 umol/kg; Inactive. In kind it is functional, organism-based.
Assay [5] deals with Rattus norvegicus. Put plainly: The compound was tested in vivo for biochemical effect against the changes in different brain area levels of DOPA in reserpinized rat limbic system at dose 12.5 umol/kg; Partial effect. In kind it is functional, organism-based.
Assay [6] has as its system Rattus norvegicus. Put plainly: The compound was tested in vivo for biochemical effect against the changes in different brain area levels of DOPA in reserpinized rat corpus striatum at dose 12.5 umol/kg; Partial effect. In kind it is functional, organism-based.
Assay [7] has as its target T1, 5-hydroxytryptamine receptor 1B (Homo sapiens, UniProt P28222). In words: In vitro binding affinity against cloned mammalian 5-hydroxytryptamine 1D receptor beta expressed in CHO cells, by using [3H]5-HT as radioligand. In kind it is cell-based. In a few lines: (§3)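 Membranes from CHO cells stably expressing the cloned receptor, made by mechanical disruption in ice-cold Tris/EDTA/EGTA pH 7.4 and differential centrifugation. [3H]serotonin at 1.7 nM in 50 mM Tris, 5 mM MgCl2, 0.1% ascorbic acid, pH 7.4. 11 drug concentrations in duplicate, 1 h at room temperature protected from light, then filtration. Excess serotonin defines nonspecific binding. One-site IC50 fit, Ki by Cheng-Prusoff.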

Assay [8] deals with T2, D(2) dopamine receptor (Rattus norvegicus, UniProt P61169). In words: In vitro binding affinity against cloned mammalian Dopamine receptor D2 expressed in CHO cells using [3H]U-86170 as radioligand. In kind it is cell-based. The settings on record: read-out: Ki. The essentials: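 Membranes from CHO cells (20-60 μg protein) in 20 mM HEPES, 10 mM MgSO4, pH 7.4. Nonspecific binding defined with excess haloperidol. 11 concentrations, each in duplicate. Incubated 1 h at room temperature, then filtered and counted. IC50 from a one-site competition fit, converted to Ki by Cheng-Prusoff.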
T2 sequence (P61169 whole entry): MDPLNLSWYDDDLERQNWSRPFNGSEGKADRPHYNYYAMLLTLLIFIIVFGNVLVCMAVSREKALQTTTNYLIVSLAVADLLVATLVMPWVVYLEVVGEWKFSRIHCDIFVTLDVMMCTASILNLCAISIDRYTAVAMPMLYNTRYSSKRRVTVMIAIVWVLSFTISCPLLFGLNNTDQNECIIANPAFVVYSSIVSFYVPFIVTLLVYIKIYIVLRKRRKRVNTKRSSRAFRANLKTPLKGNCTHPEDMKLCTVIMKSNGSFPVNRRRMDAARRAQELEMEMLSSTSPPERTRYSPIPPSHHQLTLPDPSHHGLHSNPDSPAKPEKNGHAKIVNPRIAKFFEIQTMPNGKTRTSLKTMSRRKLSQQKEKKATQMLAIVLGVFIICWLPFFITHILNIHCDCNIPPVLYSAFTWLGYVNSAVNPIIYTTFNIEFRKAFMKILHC

Assay [9] concerns Rattus norvegicus. In words: The compound was tested in vivo for biochemical effect against the changes in different brain area levels of DOPA in reserpinized rat limbic system. In kind it is functional. The essentials:
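Rats (male Sprague-Dawley, 200-300 g) received reserpine 5 mg/kg sc 18 h before. Injections 5 mL/kg at neutral pH. DOPA accumulation measured by HPLC with electrochemical detection as an index of DA or NE synthesis rate. Four to six dose levels, n = 4. ED50 from a sigmoidal fit.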

Assay [10] addresses T2, D(2) dopamine receptor. Put plainly: Binding affinity rat Dopamine receptor D2 expressed in CHO-K1 cells by [3H]U-86170 displacement. In kind it is cell-based.
The test system of assay [11] is Rattus norvegicus. In words: The compound was tested in vivo for biochemical effect against the changes in different brain area levels of DOPA in reserpinized rat corpus striatum. In kind it is functional. The essentials:
as §2

The test system of assay [12] is Rattus norvegicus. Put plainly: The compound was tested in vivo for biochemical effect against the changes in different brain area levels of DOPA in reserpinized rat hemispheres (mainly cortex)at dose 50 uM/kg; inactive. In kind it is functional, organism-based.
Assay [13] relates to Rattus norvegicus. Put plainly: In vivo changes in different brain area levels of 5-HTP in reserpinized rat limbic system. In kind it is functional. In a few lines: as §1
The test system of assay [14] is Rattus norvegicus. In words: The compound was tested in vivo for biochemical effect against the changes in different brain area levels of DOPA in reserpinized rat limbic system at dose 12.5 uM/kg; inactive. In kind it is functional, organism-based. The essentials:
as §2

The test system of assay [15] is Rattus norvegicus. In words: The compound was tested in vivo for biochemical effect against the changes in different brain area levels of DOPA in reserpinized rat hemispheres (mainly cortex)at does 12.5 uM/kg; inactive. In kind it is functional, organism-based. In a few lines: as §2
Assay [16] addresses T1, 5-hydroxytryptamine receptor 1B. Put plainly: The compound was tested in vitro for binding affinity against cloned mammalian 5-hydroxytryptamine 1D receptor beta expressed in CHO cells, by using [3H]5-HT as radioligand. On the set-up: concentration or dose not given beside the values. In kind it is cell-based. The note with it: concentration not given here. In a few lines:
as §3

The subject of assay [17] is Rattus norvegicus. In words: The compound was tested in vivo for biochemical effect against the changes in different brain area levels of DOPA in reserpinized rat limbic system at dose 3.1 uM/kg; Inactive. In kind it is functional, organism-based. In a few lines: as §2
In assay [18] the test system is Rattus norvegicus. Put plainly: The compound was tested in vivo for biochemical effect against the changes in different brain area levels of 5-HTP in reserpinized rat corpus striatum at dose 3.1 uM/kg; Inactive. In kind it is functional, organism-based.
Assay [19] relates to Rattus norvegicus. In words: The compound was tested in vivo for biochemical effect against the changes in different brain area levels of 5-HTP in reserpinized rat hemispheres (mainly cortex)at dose 3.1 uM/kg; Inactive. In kind it is functional, organism-based.
The test system of assay [20] is Rattus norvegicus. Put plainly: The compound was tested in vivo for biochemical effect against the changes in different brain area levels of DOPA in reserpinized rat hemispheres (mainly cortex)at dose 3.1 uM/kg; Inactive. In kind it is functional, organism-based. In a few lines: as §2
Assay [21] deals with Rattus norvegicus. In words: The compound was tested in vivo for biochemical effect against the changes in different brain area levels of 5-HTP in reserpinized rat limbic system at dose 3.1 uM/kg; Inactive. In kind it is functional, organism-based.
The test system of assay [22] is Rattus norvegicus. In words: The compound was tested in vivo for biochemical effect against the changes in different brain area levels of DOPA in reserpinized rat corpus striatum at dose 3.1 uM/kg; Inactive. In kind it is functional, organism-based. The essentials:
as §2

Assay [23] relates to Rattus norvegicus. Put plainly: The compound was tested in vivo for biochemical effect against the changes in different brain area levels of DOPA in reserpinized rat hemispheres (mainly cortex); inactive at dose 50 uM/kg; Inactive. In kind it is functional, organism-based.
Assay [24] addresses D(3) dopamine receptor (Rattus norvegicus) (UniProt P19020). In words: The compound was tested in vitro for binding affinity against cloned mammalian Dopamine receptor D3 expressed in CHO cells by, using [3H]spiperone as radioligand; inactive at 10E-6 M. In kind it is cell-based.

Activity calls are given as the source filed them. The calls are words filed in the database; no cut-off is given here. Where only a bound is given, the exact number is not on record here.

These results are taken from ChEMBL document CHEMBL1128739, “Structure-activity relationships in the 8-amino-6,7,8,9-tetrahydro-3H-benz[e]indole ring system. 2. Effects of 8-amino nitrogen substitution on serotonin receptor binding and pharmacology” (J Med Chem, 1995).

T1 sequence (P28222 whole entry): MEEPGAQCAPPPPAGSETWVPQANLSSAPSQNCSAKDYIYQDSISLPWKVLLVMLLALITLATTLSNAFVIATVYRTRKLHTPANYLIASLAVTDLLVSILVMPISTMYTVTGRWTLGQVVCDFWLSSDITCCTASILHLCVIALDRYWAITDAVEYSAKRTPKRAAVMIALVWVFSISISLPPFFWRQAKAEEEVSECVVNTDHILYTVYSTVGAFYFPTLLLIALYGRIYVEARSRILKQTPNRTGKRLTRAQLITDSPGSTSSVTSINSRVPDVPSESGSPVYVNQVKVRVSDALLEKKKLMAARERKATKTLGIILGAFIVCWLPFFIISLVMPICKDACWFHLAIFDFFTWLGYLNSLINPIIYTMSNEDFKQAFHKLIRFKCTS
D(3) dopamine receptor (Rattus norvegicus), sequence (P19020 whole entry): as the sequence (P19020 whole entry) above

The term ED50 denotes the dose at which the effect has come halfway, by size or by number of responders. Usually Ki stands for a measure of affinity in units of concentration, obtained from inhibition or displacement. Regarding `CCCN(CCCc1ccccc1)[C@@H]1CCc2ccc3[nH]cc(C=O)c3c2C1`, the median effective dose (ED50) in the assay with Rattus norvegicus [1] was 0.43 µmol/kg; in the assay on Rattus norvegicus [2], 0.75 µmol/kg; with Rattus norvegicus [5], “Weak activity”; in the assay with Rattus norvegicus [6], “Weak activity”. Besides, the inhibition constant Ki at D(3) dopamine receptor was 19 nM; in assay [3], 0.9 nM; in [7], 14 nM; at D(2) dopamine receptor [8], 5.8 nM. Further, the ED50 entry in the assay with Rattus norvegicus [4] is “inactive”.
With `CCCN(Cc1ccccc1)C1CCc2ccc3[nH]ccc3c2C1` (configuration not stated), the median effective dose (ED50) in the assay on Rattus norvegicus [1] came out at 6.87 µmol/kg; in the assay with Rattus norvegicus [2], 6.72 µmol/kg; in the assay on Rattus norvegicus [9], 8.1 µmol/kg; in the assay with Rattus norvegicus [11], 8.77 µmol/kg; in the assay on Rattus norvegicus [13], 7.58 µmol/kg. Also, the inhibition constant Ki is 43 nM at D(3) dopamine receptor, 192 nM in [3], 22 nM on D(2) dopamine receptor [10] and 4610 nM in assay [7]. The ED50 entry with Rattus norvegicus [12] is “inactive”.
By inhibition is commonly meant the share of the control response that was lost under treatment. On to `C=CCN(CCC)C1CCc2ccc3[nH]ccc3c2C1` (configuration not stated), for which the ED50 entry with Rattus norvegicus [14] and in the assay on Rattus norvegicus [15] was “inactive” each time. Moreover, the ED50 in the assay on Rattus norvegicus [1] worked out at 0.18 µmol/kg; in the assay on Rattus norvegicus [11] it was 0.97 µmol/kg. Also, the Ki at D(3) dopamine receptor amounted to 77 nM; in assay [3] it was 35 nM; on D(2) dopamine receptor [10] it was 42 nM. The molecule also returned an inhibition in assay [16] of under 45%.
As to `CCCN(Cc1ccccc1)C1CCc2ccc3[nH]cc(C=O)c3c2C1` (configuration not stated), the ED50 result in the assay on Rattus norvegicus [17], with Rattus norvegicus [18], in the assay with Rattus norvegicus [19], with Rattus norvegicus [20], with Rattus norvegicus [21] and with Rattus norvegicus [22] was “inactive” each time. The inhibitory constant (Ki) at D(3) dopamine receptor amounted to 115 nM; in assay [3], 33 nM; in assay [7], 992 nM; at D(2) dopamine receptor [8] it was 90 nM.
Consider `c1cc2c3c(ccc2[nH]1)CCC(N1CCCC1)C3` (configuration not stated), for which the ED50 result with Rattus norvegicus [23] is “inactive”. The ED50 is 0.066 µmol/kg in the assay on Rattus norvegicus [1]; 0.051 µmol/kg in the assay on Rattus norvegicus [2]; 1.57 µmol/kg with Rattus norvegicus [9]; 3.26 µmol/kg in the assay with Rattus norvegicus [11]; 0.092 µmol/kg with Rattus norvegicus [13]. Besides, the inhibition in [24] and in assay [16] was under 45% each time. Further, the Ki in [3] was found to be 77 nM; at D(2) dopamine receptor [10], 94 nM.
